ChEMBL document CHEMBL4414552, “Homotrimerization Approach in the Design of Thrombospondin-1 Mimetic Peptides with Improved Potency in Triggering Regulated Cell Death of Cancer Cells” (J Med Chem, 2019)

Tests used:
[1] = molecular target: Leukocyte surface antigen CD47 (Homo sapiens, UniProt Q08722); test: Binding affinity to CD47 in biotinylated human MEC1 cell membranes by biolayer interferometry
Method in brief: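 Biotinylated membrane preparations from MEC-1 cells were loaded onto SuperStreptavidin biosensors. Binding was measured by bilayer interferometry (Octet RED96) in PBS with 0.2% BSA and 1% DMSO at 30 °C. Affinities are given as apparent Kd estimates.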

MEC1 = test: Cytotoxicity against human MEC1 cells assessed as induction of cell death at 200 uM after 6 hrs by annexin V/propidium iodide staining based flow cytometric analysis relative to control; type: functional

Sequence of Leukocyte surface antigen CD47 (Q08722 whole entry): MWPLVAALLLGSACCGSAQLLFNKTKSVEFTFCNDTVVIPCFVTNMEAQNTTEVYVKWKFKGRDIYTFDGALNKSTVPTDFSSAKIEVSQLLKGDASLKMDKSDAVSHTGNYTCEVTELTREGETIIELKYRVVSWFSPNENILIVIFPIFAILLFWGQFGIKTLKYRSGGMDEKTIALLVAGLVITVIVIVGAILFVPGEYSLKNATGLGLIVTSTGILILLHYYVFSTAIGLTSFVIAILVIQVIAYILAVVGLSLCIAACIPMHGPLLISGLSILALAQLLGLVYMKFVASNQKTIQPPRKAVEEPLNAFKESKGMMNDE

`CC[C@H](C)[C@H](NC(=O)[C@@H](NC(=O)[C@@H](NC(=O)[C@H](Cc1ccc(O)cc1)NC(=O)[C@H](Cc1ccccc1)NC(=O)[C@H](CCCNC(=N)N)N(C)C(=O)[C@H](N)CCCCN)C(C)C)C(C)C)C(=O)N[C@@H](Cc1c[nH]c2ccccc12)C(=O)N[C@@H](CCCCN)C(=O)N[C@H](CCCCN)C(=O)O` was tested, and the Kd [1] was 17 µM and the Activity (MEC1) was 25%.

`CSCC[C@H](NC(=O)[C@@H](NC(=O)[C@H](C(C)C)N(C)C(=O)[C@H](Cc1ccc(O)cc1)NC(=O)[C@H](Cc1ccccc1)NC(=O)[C@H](CCCNC(=N)N)NC(=O)[C@H](N)CCCCN)C(C)C)C(=O)N[C@@H](Cc1c[nH]c2ccccc12)C(=O)N[C@@H](CCCCN)C(=O)N[C@H](CCCCN)C(=O)O` showed a Kd [1] of 36 µM and an Activity (MEC1) of 11%.

`CSCC[C@H](NC(=O)[C@@H](NC(=O)[C@@H](NC(=O)[C@H](Cc1ccc(O)cc1)NC(=O)[C@H](Cc1ccccc1)NC(=O)[C@H](CCCNC(=N)N)NC(=O)[C@H](N)CCCCN)C(C)C)C(C)C)C(=O)N[C@@H](Cc1c[nH]c2ccccc12)C(=O)N(C)[C@@H](CCCCN)C(=O)N[C@H](CCCCN)C(=O)O` showed a Kd [1] of 48 µM and an Activity (MEC1) of 20%.

`CSCC[C@H](NC(=O)[C@@H](NC(=O)[C@@H](NC(=O)[C@H](Cc1ccc(O)cc1)NC(=O)[C@H](Cc1ccccc1)NC(=O)[C@H](CCCNC(=N)N)N(C)C(=O)[C@H](N)CCCCN)C(C)C)C(C)C)C(=O)N[C@@H](Cc1c[nH]c2ccccc12)C(=O)N(C)[C@@H](CCCCN)C(=O)N[C@H](CCCCN)C(=O)O` showed a Kd [1] of 38 µM and an Activity (MEC1) of 19%.

With `CC(C)[C@H](NC(=O)[C@H](Cc1ccc(O)cc1)NC(=O)[C@H](Cc1ccccc1)NC(=O)[C@H](CCCNC(=N)N)N(C)C(=O)[C@H](N)CCCCN)C(=O)N[C@H](C(=O)N[C@@H](Cc1ccc(O)cc1)C(=O)N[C@@H](Cc1c[nH]c2ccccc12)C(=O)N[C@@H](CCCCN)C(=O)N[C@H](CCCCN)C(=O)O)C(C)C` the Kd [1] was 13 µM and the Activity (MEC1) was 19%.

With `CC(C)[C@H](NC(=O)[C@H](Cc1ccc(O)cc1)NC(=O)[C@H](Cc1ccccc1)NC(=O)[C@H](CCCNC(=N)N)N(C)C(=O)[C@H](N)CCCCN)C(=O)N[C@H](C(=O)N[C@H](C(=O)N[C@@H](Cc1c[nH]c2ccccc12)C(=O)N[C@@H](CCCCN)C(=O)N[C@H](CCCCN)C(=O)O)C(C)C)C(C)C` the Kd [1] was 9.5 µM and the Activity (MEC1) was 23%.
